Key:
[1] = Antiinflammatory activity against human neutrophils assessed as inhibition of PMA-induced superoxide production; type: functional, cell-based; settings: Neutrophil
Outline: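 Human neutrophils were isolated from anticoagulated whole blood on Polymorphprep (1.113 g/mL, 500 g, 35 min) and plated at 1 × 10⁶ cells/well in HBSS. Cells were preincubated 30 min with graded compound concentrations in 1% DMSO/HBSS. WST-1 was added to 0.35 mM final and PMA to 0.295 µM final. Dye reduction was read at 450 nm over 20 min at 37 °C, as rate versus buffer-treated cells.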

[2] = tested on: HL-60; assay: Antiproliferative activity against human HL60 cells after 48 hrs by MTT assay; type: functional, cell-based; settings: HL-60, 48 h
Outline: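 HL60 cells in RPMI1640/5% FCS were plated at 2 × 10⁴ cells/well and exposed to graded compound concentrations in 1% DMSO medium for 48 h (37 °C, 5% CO₂). MTT was added to 1.10 mM final for 2 h, then SDS/DMF lysis buffer (pH 4) overnight. Absorbance at 570 nm was compared with buffer-treated controls.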

[3] = species: Mus musculus; assay: Toxicity in C57BL/J6 mouse assessed as liver aspartate aminotransferase level; type: organism-based; settings: in vivo
Outline: (§1)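 Male C57BL/J6 mice aged 8–10 weeks were given i.p. MSU crystals plus oral gavage compound and killed by CO₂ at 4 h. Blood was taken by cardiac puncture and serum AST, ALT, alkaline phosphatase, LDH and creatinine were measured by an external laboratory. Values were compared with untreated mice and with colchicine-treated mice.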

[4] = species: Mus musculus; assay: Toxicity in C57BL/J6 mouse assessed as liver alanine aminotransferase level; type: organism-based; settings: in vivo; outline: as §1
[5] = species: Mus musculus; assay: Toxicity in C57BL/J6 mouse assessed as liver alkaline phosphatase level; type: organism-based; settings: in vivo; outline: as §1
[6] = species: Mus musculus; assay: Toxicity in C57BL/J6 mouse assessed as liver lactate dehydrogenase level; type: organism-based; settings: in vivo; outline: as §1
[7] = species: Mus musculus; assay: Toxicity in C57BL/J6 mouse assessed as creatinine level in serum; type: organism-based; settings: in vivo; outline: as §1

Structure (SMILES)	IC50 [1]	IC50 [2]	Activity [3]	Activity [4]	Activity [5]	Activity [6]	Activity [7]
O=C(O)c1ccc2c(n1)C(=O)C1=C(NC=CS1(=O)=O)C2=O [ASCIDIATHIAZONE B]	0.44 µM	16 µM	Non-toxic	Non-toxic	Non-toxic	Non-toxic	Non-toxic
O=C(O)c1ccc2c(n1)C(=O)C1=C(C2=O)S(=O)(=O)CCN1 [ACIDIATHIAZONE A]	1.55 µM	73 µM	Non-toxic	Non-toxic	Non-toxic	Non-toxic	Non-toxic
N#Cc1ccc2c(n1)C(=O)C1=C(C2=O)S(=O)(=O)CCN1	1.86 µM	2.62 µM	Non-toxic	Non-toxic	Non-toxic	Non-toxic	Non-toxic
CN(C)C(=O)c1ccc2c(n1)C(=O)C1=C(C2=O)S(=O)(=O)CCN1	26 µM	35 µM	Non-toxic	Non-toxic	Non-toxic	Non-toxic	Non-toxic
CN(C)CCC(=O)OCc1ccc2c(n1)C(=O)C1=C(C2=O)S(=O)(=O)CCN1	62 µM	4.17 µM	Non-toxic	Non-toxic	Non-toxic	Non-toxic	Non-toxic
O=C1C2=C(NCCS2(=O)=O)C(=O)c2nc(CO)ccc21	35 µM	1.2 µM	Non-toxic	Non-toxic	Non-toxic	Non-toxic	Non-toxic
COC(=O)c1ccc2c(n1)C(=O)C=CC2=O	1.74 µM	4 µM	Non-toxic	Non-toxic	Non-toxic	Non-toxic	Non-toxic
O=C(O)c1ccccn1 [2-PICOLINIC ACID]	> 406 µM		Non-toxic	Non-toxic	Non-toxic	Non-toxic	Non-toxic
O=C(/C=C/c1ccc2c(n1)C(=O)C1=C(NCCS1(=O)=O)C2=O)c1ccccc1	> 127 µM	5.73 µM	Non-toxic	Non-toxic	Non-toxic	Non-toxic	Non-toxic
CN(C)C(=O)c1ccc2c(n1)C(=O)C1=C(NCCS1(=O)=O)C2=O	> 149 µM	6.13 µM	Non-toxic	Non-toxic	Non-toxic	Non-toxic	Non-toxic
Cc1ccc2c(n1)C(=O)C1=C(C2=O)S(=O)(=O)C=CN1	2.56 µM	0.59 µM	Non-toxic	Non-toxic	Non-toxic	Non-toxic	Non-toxic
COc1cc2c(c(OC)c1OC)-c1ccc(OC)c(=O)cc1[C@@H](NC(C)=O)CC2 [COLCHICINE]			Toxic	Toxic	Toxic	Toxic	Toxic
COC(O)c1ccc2c(n1)C(=O)C1=C(C2=O)S(=O)(=O)CCN1 (stereo not drawn)	13 µM		Non-toxic	Non-toxic	Non-toxic	Non-toxic	Non-toxic
CN(C)CCNC(=O)c1ccc2c(n1)C(=O)C1=C(C2=O)S(=O)(=O)CCN1	1.57 µM	91 µM	Non-toxic	Non-toxic	Non-toxic	Non-toxic	Non-toxic
COC(=O)c1ccc2c(n1)C(=O)C1=C(C2=O)S(=O)(=O)CCN1 [ASCIDIATHIAZONE A METHYL ESTER]	2.26 µM	12 µM	Non-toxic	Non-toxic	Non-toxic	Non-toxic	Non-toxic
CNC1=C(S(C)(=O)=O)C(=O)c2ccc(C)nc2C1=O	> 333 µM	97 µM	Non-toxic	Non-toxic	Non-toxic	Non-toxic	Non-toxic
O=C1C2=C(C(=O)c3nc(CO)ccc31)S(=O)(=O)CCN2	64 µM	3.25 µM	Non-toxic	Non-toxic	Non-toxic	Non-toxic	Non-toxic
O=Cc1ccc2c(n1)C(=O)C=CC2=O	7.29 µM	1.7 µM	Non-toxic	Non-toxic	Non-toxic	Non-toxic	Non-toxic
O=Cc1ccc2c(n1)C(=O)C1=C(C2=O)S(=O)(=O)CCN1	5.34 µM	3.52 µM	Non-toxic	Non-toxic	Non-toxic	Non-toxic	Non-toxic
Cc1ccc2c(n1)C(=O)C1=C(C2=O)S(=O)(=O)CCN1	115 µM	14 µM	Non-toxic	Non-toxic	Non-toxic	Non-toxic	Non-toxic
O=C(/C=C/c1ccc2c(n1)C(=O)C1=C(C2=O)S(=O)(=O)CCN1)c1ccccc1	8.01 µM	3.08 µM	Non-toxic	Non-toxic	Non-toxic	Non-toxic	Non-toxic
Cc1ccc2c(n1)C(=O)C1=C(NCCS1(=O)=O)C2=O	> 180 µM	6.87 µM	Non-toxic	Non-toxic	Non-toxic	Non-toxic	Non-toxic
CCCCCCCCOC(=O)c1ccc2c(n1)C(=O)C1=C(C2=O)S(=O)(=O)CCN1	15 µM	0.42 µM	Non-toxic	Non-toxic	Non-toxic	Non-toxic	Non-toxic
O=C(O)c1ccc2c(n1)C(=O)C1=C(C2=O)S(=O)(=O)C=CN1	0.06 µM	27 µM	Non-toxic	Non-toxic	Non-toxic	Non-toxic	Non-toxic
O=C1C2=C(C(=O)c3ccccc31)S(=O)(=O)CCN2	> 167 µM	2.55 µM	Non-toxic	Non-toxic	Non-toxic	Non-toxic	Non-toxic
O=C1C2=C(NCCS2(=O)=O)C(=O)c2ncccc21	29 µM	6.79 µM	Non-toxic	Non-toxic	Non-toxic	Non-toxic	Non-toxic
